The source made the active and inactive calls. The calls are words filed in the database; no cut-off is given here.
What was measured:
MGC-803 [1] = test: Antiproliferative activity against human MGC803 cells after 48 hrs by MTT assay; format: functional, cell-based; settings: MGC-803, 48 h
In short: (§1)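 Cells exposed to compounds for 48 h, then read by MTT. IC50 is the concentration giving 50% inhibition of tumour cell proliferation, taken from dose-response curves. Values are means±SD of three independent experiments. 5-FU was the reference drug.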

PC-3 = test: Antiproliferative activity against human PC3 cells after 48 hrs by MTT assay; format: functional, cell-based; settings: PC-3, 48 h; in short: as §1
ECa-109 cell line = test: Antiproliferative activity against human EC109 cells after 48 hrs by MTT assay; format: functional, cell-based; settings: ECa-109, 48 h; in short: as §1
MGC-803 [2] = test: Induction of apoptosis in human MGC803 cells assessed as viable cells at 6 uM after 48 hrs Annexin V-FITC/propidium iodide based flow cytometry (96.5%); format: functional; settings: MGC-803, 48 h, read-out: Activity
In short: (§2)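 MGC-803 cells treated at 0, 6, 8 or 10 µM for 48 h. Cells then double-stained with Annexin V-FITC and propidium iodide and analysed by biparametric flow cytometry.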

MGC-803 [3] = test: Inhibition of colony formation in human MGC803 cells up to 8 uM after 7 days; format: functional, cell-based
In short: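 MGC-803 cells treated at various concentrations for about a week. Colonies then imaged and compared with untreated control.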

MGC-803 [4] = test: Induction of apoptosis in human MGC803 cells assessed as necrotic cells at 6 uM after 48 hrs Annexin V-FITC/propidium iodide based flow cytometry (0.1%); format: functional; in short: as §2
MGC-803 [5] = test: Cell cycle arrest in human MGC803 cells assessed as accumulation at G1 phase at 8 uM after 48 hrs by propidium iodide-staining based flow cytometry (50.18%); format: functional
In short: (§3)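 MGC-803 cells treated at 0, 6 or 8 µM for 48 h. Cells then fixed, stained with propidium iodide and analysed by flow cytometry for cell-cycle phase distribution.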

MGC-803 [6] = test: Induction of apoptosis in human MGC803 cells assessed as increase in Bax expression after 48 hrs by Western blot analysis; format: functional, cell-based
In short: (§4)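 MGC-803 cells treated at 0, 6, 8 or 10 µM for 48 h, then Western blotted. Band levels analysed statistically against control. Results representative of three independent experiments.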

MGC-803 [7] = test: Induction of apoptosis in human MGC803 cells assessed as chromatin condensation at 6 to 10 uM after 48 hrs by Hoechst 33258-staining based fluorescent microscopy; format: functional, cell-based
In short: (§5)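 MGC-803 cells incubated at the indicated concentrations for 48 h. Nuclei then stained (legend says DAPI; methods say Hoechst 33258) and viewed by fluorescence microscopy at ×400.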

MGC-803 [8] = test: Cell cycle arrest in human MGC803 cells assessed as accumulation at S phase at 8 uM after 48 hrs by propidium iodide-staining based flow cytometry (25.56%); format: functional; in short: as §3
MGC-803 [9] = test: Induction of mitochondrial membrane potential loss in human MGC803 cells assessed as collapse of the mitochondrial membrane potential at 10 uM after 48 hrs by JC-1 staining based flow cytometry (reference value: 4.1%); format: functional
In short: (§6)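 MGC-803 cells treated with vehicle or 6, 8 or 10 µM for 48 h. Mitochondrial membrane potential measured by JC-1 dye retention on flow cytometry.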

MGC-803 [10] = test: Induction of apoptosis in human MGC803 cells assessed as increase in cleaved caspase-9 expression after 48 hrs by Western blot analysis; format: functional, cell-based; in short: as §4
MGC-803 [11] = test: Induction of apoptosis in human MGC803 cells assessed as necrotic cells at 8 uM after 48 hrs Annexin V-FITC/propidium iodide based flow cytometry (0.1%); format: functional; in short: as §2
MGC-803 [12] = test: Induction of apoptosis in human MGC803 cells assessed as viable cells at 8 uM after 48 hrs Annexin V-FITC/propidium iodide based flow cytometry (96.5%); format: functional; settings: MGC-803, 48 h, read-out: Activity; in short: as §2
MGC-803 [13] = test: Cell cycle arrest in human MGC803 cells assessed as accumulation at G2/M phase at 6 uM after 48 hrs by propidium iodide-staining based flow cytometry (19.75%); format: functional; in short: as §3
MGC-803 [14] = test: Cell cycle arrest in human MGC803 cells assessed as accumulation at G2/M phase at 8 uM after 48 hrs by propidium iodide-staining based flow cytometry (19.75%); format: functional; in short: as §3
MGC-803 [15] = test: Cell cycle arrest in human MGC803 cells assessed as accumulation at G2/M phase after 48 hrs by propidium iodide-staining based flow cytometry; format: functional; in short: as §3
MGC-803 [16] = test: Induction of morphological changes in human MGC803 cells assessed as rounding up of cells at 6 to 10 uM after 48 hrs by inverted microscopic analysis; format: functional, cell-based
In short: (§7)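 MGC-803 cells incubated at 0, 6, 8 or 10 µM for 48 h. Morphology then recorded under an inverted microscope at ×400.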

MGC-803 [17] = test: Induction of apoptosis in human MGC803 cells assessed as decrease in Bcl-xl expression up to 10 uM after 48 hrs by Western blot analysis; format: functional, cell-based
MGC-803 [18] = test: Induction of apoptosis in human MGC803 cells assessed as necrotic cells at 10 uM after 48 hrs Annexin V-FITC/propidium iodide based flow cytometry (0.1%); format: functional; in short: as §2
MGC-803 [19] = test: Induction of apoptosis in human MGC803 cells assessed as nuclear condensation at 6 to 10 uM after 48 hrs by Hoechst 33258-staining based fluorescent microscopy; format: functional, cell-based; in short: as §5
MGC-803 [20] = test: Cell cycle arrest in human MGC803 cells assessed as accumulation at S phase at 6 uM after 48 hrs by propidium iodide-staining based flow cytometry (25.56%); format: functional; in short: as §3
MGC-803 [21] = test: Induction of mitochondrial membrane potential loss in human MGC803 cells assessed as collapse of the mitochondrial membrane potential at 8 uM after 48 hrs by JC-1 staining based flow cytometry (reference value: 4.1%); format: functional; in short: as §6
MGC-803 [22] = test: Induction of apoptosis in human MGC803 cells assessed as late apoptotic cells at 10 uM after 48 hrs Annexin V-FITC/propidium iodide based flow cytometry (1%); format: functional; in short: as §2
MGC-803 [23] = test: Cell cycle arrest in human MGC803 cells assessed as accumulation at G1 phase at 6 uM after 48 hrs by propidium iodide-staining based flow cytometry (50.18%); format: functional; in short: as §3
MGC-803 [24] = test: Induction of apoptosis in human MGC803 cells assessed as viable cells at 10 uM after 48 hrs Annexin V-FITC/propidium iodide based flow cytometry (96.5%); format: functional; settings: MGC-803, 48 h, read-out: Activity; in short: as §2
GES1 = test: Cytotoxicity against human GES-1 cells after 48 hrs by MTT assay; format: cell-based; settings: GES1, 48 h
MGC-803 [25] = test: Induction of apoptosis in human MGC803 cells assessed as increase in cleaved PARP expression after 48 hrs by Western blot analysis; format: functional, cell-based; in short: as §4
MGC-803 [26] = test: Induction of mitochondrial membrane potential loss in human MGC803 cells assessed as collapse of the mitochondrial membrane potential at 6 uM after 48 hrs by JC-1 staining based flow cytometry (reference value: 4.1%); format: functional; in short: as §6
MGC-803 [27] = test: Induction of apoptosis in human MGC803 cells assessed as nuclear fragmentation at 6 to 10 uM after 48 hrs by Hoechst 33258-staining based fluorescent microscopy; format: functional, cell-based; in short: as §5
MGC-803 [28] = test: Induction of apoptosis in human MGC803 cells assessed as increase in DR4 expression after 48 hrs by Western blot analysis; format: functional, cell-based; in short: as §4
MGC-803 [29] = test: Induction of apoptosis in human MGC803 cells assessed as late apoptotic cells at 8 uM after 48 hrs Annexin V-FITC/propidium iodide based flow cytometry (1%); format: functional; in short: as §2
MGC-803 [30] = test: Induction of apoptosis in human MGC803 cells assessed as early apoptotic cells at 6 uM after 48 hrs Annexin V-FITC/propidium iodide based flow cytometry (2.3%); format: functional; in short: as §2
MGC-803 [31] = test: Induction of apoptosis in human MGC803 cells assessed as early apoptotic cells at 10 uM after 48 hrs Annexin V-FITC/propidium iodide based flow cytometry (2.3%); format: functional; in short: as §2
MGC-803 [32] = test: Induction of mitochondrial membrane potential loss in human MGC803 cells after 48 hrs by JC-1 staining based flow cytometry; format: functional, cell-based; in short: as §6
MGC-803 [33] = test: Induction of apoptosis in human MGC803 cells assessed as increase in cleaved caspase-3 expression after 48 hrs by Western blot analysis; format: functional, cell-based; in short: as §4
MGC-803 [34] = test: Induction of apoptosis in human MGC803 cells assessed as decrease in Bcl2 expression up to 10 uM after 48 hrs by Western blot analysis; format: functional, cell-based
MGC-803 [35] = test: Induction of apoptosis in human MGC803 cells assessed as late apoptotic cells at 6 uM after 48 hrs Annexin V-FITC/propidium iodide based flow cytometry (1%); format: functional; in short: as §2
MGC-803 [36] = test: Induction of morphological changes in human MGC803 cells assessed as formation of cell debris at 6 to 10 uM after 48 hrs by inverted microscopic analysis; format: functional, cell-based; in short: as §7
MGC-803 [37] = test: Induction of apoptosis in human MGC803 cells assessed as early apoptotic cells at 8 uM after 48 hrs Annexin V-FITC/propidium iodide based flow cytometry (2.3%); format: functional; in short: as §2
MGC-803 [38] = test: Induction of apoptosis in human MGC803 cells after 48 hrs Annexin V-FITC/propidium iodide based flow cytometry; format: functional, cell-based; in short: as §2

Structure (SMILES): O=c1cc(OCCCn2cc(CSc3nnc(-c4ccccc4)c(-c4ccccc4)n3)nn2)c2ccccc2o1
- IC50 (MGC-803 [1]): > 100 µM
- IC50 (PC-3): 57.8 µM
- IC50 (ECa-109 cell line): > 100 µM

Structure (SMILES): COc1ccc(Cn2cc(CSc3nnc(-c4ccccc4)c(-c4ccccc4)n3)nn2)cc1
- IC50 (MGC-803 [1]): 22.7 µM
- IC50 (PC-3): 27.5 µM
- IC50 (ECa-109 cell line): 28.4 µM

Structure (SMILES): COc1ccc(C(=O)/C=C/c2ccc(-n3cc(CSc4nnc(-c5ccccc5)c(-c5ccccc5)n4)nn3)cc2)cc1
- IC50 (MGC-803 [1]): 36.7 µM
- IC50 (PC-3): > 100 µM
- IC50 (ECa-109 cell line): > 100 µM

Structure (SMILES): COc1ccc(-c2coc3cc(OCCCn4cc(CSc5nnc(-c6ccccc6)c(-c6ccccc6)n5)nn4)ccc3c2=O)cc1
- IC50 (MGC-803 [1]): > 100 µM
- IC50 (PC-3): 10.2 µM
- IC50 (ECa-109 cell line): > 100 µM

Structure (SMILES): Fc1ccc(Cn2cc(CSc3nnc(-c4ccccc4)c(-c4ccccc4)n3)nn2)cc1
- viability at 6 µM (MGC-803 [2]): 88.7%
- inhibition (MGC-803 [3]): Dose-dependent effect
- Activity (MGC-803 [4]): 0.2%
- Activity (MGC-803 [5]): 30.03%
- Activity (MGC-803 [6]): Dose-dependent effect
- Activity (MGC-803 [7]): Active
- Activity (MGC-803 [8]): 25.87%
- Activity (MGC-803 [9]): 42.9%
- Activity (MGC-803 [10]): Dose-dependent effect
- Activity (MGC-803 [11]): 0.2%
- viability at 8 µM (MGC-803 [12]): 75.9%
- Activity (MGC-803 [13]): 26.75%
- Activity (MGC-803 [14]): 34.39%
- Activity (MGC-803 [15]): Dose-dependent effect
- Activity (MGC-803 [16]): Active
- Activity (MGC-803 [17]): Active
- IC50 (MGC-803 [1]): 7.59 µM
- Activity (MGC-803 [18]): 0.1%
- Activity (MGC-803 [19]): Active
- Activity (MGC-803 [20]): 25.11%
- Activity (MGC-803 [21]): 17%
- IC50 (PC-3): 10.6 µM
- Activity (MGC-803 [22]): 27.3%
- Activity (MGC-803 [23]): 41.49%
- viability at 10 µM (MGC-803 [24]): 45.1%
- IC50 (GES1): 31.7 µM
- Activity (MGC-803 [25]): Dose-dependent effect
- Activity (MGC-803 [26]): 5.2%
- Activity (MGC-803 [27]): Active
- Activity (MGC-803 [28]): Dose-dependent effect
- Activity (MGC-803 [29]): 7%
- Activity (MGC-803 [30]): 8.2%
- Activity (MGC-803 [31]): 27.5%
- Activity (MGC-803 [32]): Dose-dependent effect
- IC50 (ECa-109 cell line): 19.1 µM
- Activity (MGC-803 [33]): Dose-dependent effect
- Activity (MGC-803 [34]): Active
- Activity (MGC-803 [35]): 2.9%
- Activity (MGC-803 [36]): Active
- Activity (MGC-803 [37]): 16.9%
- Activity (MGC-803 [38]): Dose-dependent effect

Structure (SMILES): CC(=O)CSc1nnc(-c2ccccc2)c(-c2ccccc2)n1
- IC50 (MGC-803 [1]): > 100 µM
- IC50 (PC-3): > 100 µM
- IC50 (ECa-109 cell line): > 100 µM

Structure (SMILES): O=c1[nH]cc(F)c(=O)[nH]1 [FLUOROURACIL]
- IC50 (MGC-803 [1]): 9.79 µM
- IC50 (PC-3): 12.9 µM
- IC50 (ECa-109 cell line): 56.2 µM

Structure (SMILES): c1ccc(-c2nnc(SCc3cn(Cc4ccc5ccccc5c4)nn3)nc2-c2ccccc2)cc1
- IC50 (MGC-803 [1]): > 100 µM
- IC50 (PC-3): > 100 µM
- IC50 (ECa-109 cell line): > 100 µM
